Activity calls are given as the source filed them. No rule for the calls is given here.
How the values were obtained:
MCF7 [1] = test: Growth inhibition of human MCF7 cells after 96 hrs by sulphorhodamine B assay; assay type: functional; conditions: MCF7, 96 h
Procedure, shortened: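 SRB growth assay; MCF7 and WI38 seeded 4000 cells/well, A549 2000 cells/well, attached overnight, then exposed to freshly made drug solutions (0.1 to 50 μM) for 96 h. Fixed with cold 10% TCA, stained with 0.4% SRB; absorbance at 540 nm as percent of untreated control, IC50 from mean absorbance.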

MCF7 [2] = test: Selectivity index, ratio of GI50 for human A549 cells to GI50 for human MCF7 cells; assay type: functional
MCF7 [3] = test: Selectivity index, ratio of GI50 for human WI38 cells to GI50 for human MCF7 cells; assay type: functional
Histone deacetylase 8 = target: T1, Histone deacetylase 8 (Homo sapiens, UniProt Q9BY41); test: Inhibition of human recombinant HDAC8 using Boc-lys(Ac)-AMC as substrate preincubated for 20 mins with substrate measured after 60 mins by fluorescence analysis
T1 sequence (Q9BY41 whole entry): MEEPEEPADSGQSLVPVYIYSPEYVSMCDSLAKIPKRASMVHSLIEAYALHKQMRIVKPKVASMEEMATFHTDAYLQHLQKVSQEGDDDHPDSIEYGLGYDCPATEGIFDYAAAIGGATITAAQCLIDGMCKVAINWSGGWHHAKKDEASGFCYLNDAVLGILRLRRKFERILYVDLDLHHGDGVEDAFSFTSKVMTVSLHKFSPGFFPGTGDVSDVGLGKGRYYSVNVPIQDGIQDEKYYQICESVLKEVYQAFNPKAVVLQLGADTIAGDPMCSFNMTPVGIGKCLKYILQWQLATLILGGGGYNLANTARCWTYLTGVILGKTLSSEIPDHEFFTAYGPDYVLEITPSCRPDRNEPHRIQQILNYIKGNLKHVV

[4] = target: T2, Histone deacetylase-like amidohydrolase (Alcaligenes sp. (strain DSM 11172) (Bordetella sp. (strain FB188))) (UniProt Q70I53); test: Inhibition of Bordetella sp. (strain FB188) N-terminus His-tagged HDAH expressed in Escherichia coli BL21 (DE3) up to 100 uM; conditions: Alcaligenaceae bacterium FB188
T2 sequence (whole entry): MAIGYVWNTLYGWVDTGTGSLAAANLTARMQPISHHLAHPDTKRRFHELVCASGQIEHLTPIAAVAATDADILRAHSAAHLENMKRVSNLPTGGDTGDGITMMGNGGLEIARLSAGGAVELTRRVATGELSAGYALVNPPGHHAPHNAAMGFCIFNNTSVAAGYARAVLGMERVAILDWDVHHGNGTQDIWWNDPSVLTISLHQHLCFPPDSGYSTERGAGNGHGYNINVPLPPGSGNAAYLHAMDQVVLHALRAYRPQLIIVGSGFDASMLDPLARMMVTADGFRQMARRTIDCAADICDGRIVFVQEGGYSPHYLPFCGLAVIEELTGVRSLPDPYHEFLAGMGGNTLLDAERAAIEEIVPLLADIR
Procedure, shortened: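 Recombinant N-terminal His6-tagged HDAH from Bordetella strain FB188, expressed in E. coli BL21, purified on zinc-loaded His-Trap column, eluted with 500 mM imidazole, dialyzed into assay buffer (>98% pure by SDS-PAGE). Tested directly against compounds; thiols generated in situ from disulfides with TCEP.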

[5] = target: T3, Protein deacetylase HDAC6 (Homo sapiens, UniProt Q9UBN7); test: Inhibition of human recombinant HDAC6 using Boc-lys(Ac)-AMC as substrate preincubated for 20 mins with substrate measured after 60 mins by fluorescence analysis
T3 sequence (Q9UBN7 whole entry): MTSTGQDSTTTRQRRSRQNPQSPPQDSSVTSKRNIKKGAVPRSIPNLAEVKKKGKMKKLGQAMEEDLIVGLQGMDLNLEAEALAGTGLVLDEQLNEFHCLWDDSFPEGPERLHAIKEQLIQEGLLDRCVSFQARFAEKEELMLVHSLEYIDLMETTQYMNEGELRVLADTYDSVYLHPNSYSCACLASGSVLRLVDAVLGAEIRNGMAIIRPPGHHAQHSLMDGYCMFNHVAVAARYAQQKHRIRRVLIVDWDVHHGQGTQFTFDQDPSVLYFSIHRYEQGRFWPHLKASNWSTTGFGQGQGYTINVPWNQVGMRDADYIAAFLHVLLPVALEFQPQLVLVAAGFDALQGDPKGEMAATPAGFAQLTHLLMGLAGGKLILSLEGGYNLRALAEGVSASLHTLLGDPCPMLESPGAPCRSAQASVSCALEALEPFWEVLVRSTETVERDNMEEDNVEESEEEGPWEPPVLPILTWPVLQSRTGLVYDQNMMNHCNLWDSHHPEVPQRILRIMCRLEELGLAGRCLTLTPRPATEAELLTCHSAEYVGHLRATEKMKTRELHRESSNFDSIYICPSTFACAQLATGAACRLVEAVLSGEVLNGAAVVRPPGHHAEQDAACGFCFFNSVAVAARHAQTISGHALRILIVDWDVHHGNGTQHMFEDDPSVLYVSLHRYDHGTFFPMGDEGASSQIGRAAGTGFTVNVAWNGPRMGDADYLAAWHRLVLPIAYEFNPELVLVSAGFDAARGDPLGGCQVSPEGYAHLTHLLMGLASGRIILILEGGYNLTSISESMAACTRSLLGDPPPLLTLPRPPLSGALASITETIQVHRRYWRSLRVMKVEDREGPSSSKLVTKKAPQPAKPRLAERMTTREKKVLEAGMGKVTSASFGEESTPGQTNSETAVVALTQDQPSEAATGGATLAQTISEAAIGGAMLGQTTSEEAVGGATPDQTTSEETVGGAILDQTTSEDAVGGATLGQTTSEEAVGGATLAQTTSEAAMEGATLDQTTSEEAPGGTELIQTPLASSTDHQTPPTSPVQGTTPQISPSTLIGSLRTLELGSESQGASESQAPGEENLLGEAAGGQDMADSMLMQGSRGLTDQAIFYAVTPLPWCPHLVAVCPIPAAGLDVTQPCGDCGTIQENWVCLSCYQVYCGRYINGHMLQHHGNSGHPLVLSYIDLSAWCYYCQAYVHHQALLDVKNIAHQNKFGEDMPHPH

GI50 (MCF7 [1]): 3.42 µM
IC50 (Histone deacetylase 8): 13 µM
inhibition [4]: inactive
IC50 [5]: 1 µM
SMILES: N/N=C(\Cc1ccc(O)c(Br)c1)C(=O)NCCS
RatioGI50 (MCF7 [2]): 10
RatioGI50 (MCF7 [3]): 10
